Measured values from ChEMBL document CHEMBL1938247, “Synthesis and evaluation of inhibitors of bacterial drug efflux pumps of the major facilitator superfamily” (2011).
≈ marks a conversion by molar mass, not a printed value. Calls of active or inactive are those of the source. The calls are words filed in the database; no cut-off is given here. Where a SMILES comes first, the peptide text is derived from it. [ ]: non-standard residue; d: D form. The star is where a group is joined. ξ: configuration not given here. ξhPhe = NC(CCc1ccccc1)C(=O)O; βNA = c1ccc2cc(N*)ccc2c1

Key:
Streptomyces coelicolor [1] = assay: Antibacterial activity against Streptomyces coelicolor at 25 ug/mL after 48 hrs; type: functional, organism-based
How it was run: (§1)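 Strains: wild-type S. coelicolor, or PCR-targeted null mutants lacking cmlR1, cmlR2 or both. Inhibitors HPLC-purified before testing; inhibitor alone at 25 μg/mL also checked for intrinsic toxicity.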

Streptomyces coelicolor [2] = assay: Antibacterial activity against Streptomyces coelicolor after 48 hrs; type: functional
Streptomyces coelicolor [3] = assay: Potentiation of chloramphenicol-induced antibacterial activity against Streptomyces coelicolor at 25 ug/mL after 48 hrs relative to control; type: functional
How it was run: (§2)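 1 μL of a 10⁸ cfu/μL spore stock patched per plate; incubated at 30 °C. Strains: wild-type S. coelicolor, or PCR-targeted null mutants lacking cmlR1, cmlR2 or both. Reference efflux inhibitor MC-207,110 (Phe-Arg-β-naphthylamide) tested at the same 25 μg/mL.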

Streptomyces coelicolor [4] = assay: Antibacterial activity against cmlR1-deficient Streptomyces coelicolor at 25 ug/mL after 48 hrs; type: functional, organism-based; how it was run: as §1
Streptomyces coelicolor [5] = assay: Potentiation of chloramphenicol-induced antibacterial activity against Streptomyces coelicolor at 25 ug/mL after 48 hrs relative to MC-207,110; type: functional; how it was run: as §2
Streptomyces coelicolor [6] = assay: Antibacterial activity against cmlR1 and cmlR2-deficient Streptomyces coelicolor at 25 ug/mL after 48 hrs; type: functional, organism-based; how it was run: as §1
Streptomyces coelicolor [7] = assay: Potentiation of chloramphenicol-induced antibacterial activity against cmlR1-deficient Streptomyces coelicolor at 25 ug/mL after 48 hrs relative to control; type: functional; how it was run: as §2
Streptomyces coelicolor [8] = assay: Antibacterial activity against cmlR2-deficient Streptomyces coelicolor at 25 ug/mL after 48 hrs; type: functional, organism-based; how it was run: as §1
Streptomyces coelicolor [9] = assay: Inhibition of cmlR2 overexpressed in Streptomyces coelicolor assessed as potentiation of chloramphenicol-induced antibacterial activity measuring reduction in MIC of chloramphenicol at 25 ug/mL after 48 hrs relative to control
How it was run: (§3)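 The cmlR1/cmlR2 double-null S. coelicolor strain was engineered to over-express cmlR1 or cmlR2 from a strong constitutive promoter. Spores (1 μL of a 10⁸ cfu/μL stock) were patched on Difco nutrient agar with 25 μg/mL inhibitor and varying chloramphenicol, then incubated at 30 °C. The chloramphenicol MIC (μg/mL) was read, and fold-potentiation was taken relative to the MIC without inhibitor.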

Streptomyces coelicolor [10] = assay: Inhibition of cmlR1 overexpressed in Streptomyces coelicolor assessed as potentiation of chloramphenicol-induced antibacterial activity measuring reduction in MIC of chloramphenicol at 25 ug/mL after 48 hrs relative to control; how it was run: as §3
Streptomyces coelicolor [11] = assay: Potentiation of chloramphenicol-induced antibacterial activity against cmlR1 and cmlR2-deficient Streptomyces coelicolor at 25 ug/mL after 48 hrs relative to control; type: functional; how it was run: as §2
Streptomyces coelicolor [12] = assay: Potentiation of chloramphenicol-induced antibacterial activity against cmlR2-deficient Streptomyces coelicolor at 25 ug/mL after 48 hrs relative to control; type: functional; how it was run: as §2
Streptomyces coelicolor [13] = assay: Antibacterial activity against Streptomyces coelicolor overexpressing cmlR1 at 25 ug/mL after 48 hrs; type: functional, organism-based
How it was run: (§4)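 Host strains were the cmlR1/cmlR2 double-null S. coelicolor carrying cmlR1 or cmlR2 under a strong constitutive promoter, selected for hygromycin resistance. Growth was checked on Difco nutrient agar containing 25 μg/mL test compound alone, with plates kept at 30 °C.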

Streptomyces coelicolor [14] = assay: Antibacterial activity against Streptomyces coelicolor overexpressing cmlR2 at 25 ug/mL after 48 hrs; type: functional, organism-based; how it was run: as §4

Compound	Activity (Streptomyces coelicolor [1])	MIC (Streptomyces coelicolor [2]) [µg/mL]	Activity (Streptomyces coelicolor [3])	other results
NCCC[C@H](N)C(=O)N[C@@H](CCc1ccccc1)C(=O)Nc1ccc2ccccc2c1	inactive	11 (≈ 26.3 µM)	–	fold change (FC) (Streptomyces coelicolor [3]): 5.9
NCCC[C@@H](N)C(=O)NC(CCc1ccccc1)C(=O)Nc1ccc2ccccc2c1 (mixture of isomers)	inactive	10	–	fold change (FC) (Streptomyces coelicolor [3]): 6.5
N=C(N)NCCC[C@H](NC(=O)[C@@H](N)Cc1ccccc1)C(=O)Nc1ccc2ccccc2c1 [PABETAN] (H-Phe-Arg-βNA)	inactive	25 (≈ 56 µM)	–	fold change (FC) (Streptomyces coelicolor [3]): 2.6
CN(C(=O)[C@H](N)CCCN)C(CCc1ccccc1)C(=O)Nc1ccc2ccccc2c1 (stereo partly drawn)	inactive	–	Active	–
NCCC[C@H](N)C(=O)NC(CCc1ccccc1)C(=O)Nc1cnc2ccccc2c1 (mixture of isomers)	inactive	> 40	–	–
NCCC[C@@H](N)C(=O)NC(C(=O)Nc1ccc2ccccc2c1)c1ccco1 (stereo partly drawn)	inactive	–	–	–
NCCC(=O)NC(CCc1ccccc1)C(=O)Nc1ccc2ccccc2c1 (stereo not drawn)	inactive	–	Active	–
NCCC[C@H](N)C(=O)N[C@H](CCc1ccccc1)C(=O)Nc1ccc2ccccc2c1	inactive	9 (≈ 21.5 µM)	–	Activity (Streptomyces coelicolor [4]): inactive; fold change (FC) (Streptomyces coelicolor [5]): 3; Activity (Streptomyces coelicolor [6]): inactive; fold change (FC) (Streptomyces coelicolor [7]): 3.3; Activity (Streptomyces coelicolor [8]): inactive; fold change (FC) (Streptomyces coelicolor [9]): 7.3; fold change (FC) (Streptomyces coelicolor [10]): 3.5; fold change (FC) (Streptomyces coelicolor [11]): 1.8; fold change (FC) (Streptomyces coelicolor [12]): 2.4; Activity (Streptomyces coelicolor [13]): inactive; fold change (FC) (Streptomyces coelicolor [3]): 7.2; Activity (Streptomyces coelicolor [14]): inactive
COc1ccc(C(NC(=O)[C@H](N)CCCN)C(=O)Nc2ccc3ccccc3c2)cc1 (stereo partly drawn)	inactive	–	Active	–
NCC(=O)NC(CCc1ccccc1)C(=O)Nc1ccc2ccccc2c1 (stereo not drawn) (H-Gly-[ξhPhe]-βNA)	inactive	–	Active	–
NCCC[C@@H](N)C(=O)NC(CCc1ccccc1)C(=O)NC1CCCCC1 (stereo partly drawn)	inactive	–	inactive	–
CC(C)C(NC(=O)[C@H](N)CCCN)C(=O)Nc1ccc2ccccc2c1 (stereo partly drawn)	inactive	–	Active	–
NCCC[C@@H](N)C(=O)NC(C(=O)Nc1ccc2ccccc2c1)c1ccccc1 (stereo partly drawn)	inactive	–	Active	–
CCCCNC(=O)C(CCc1ccccc1)NC(=O)[C@H](N)CCCN (stereo partly drawn)	inactive	–	inactive	–
NCCCCC(=O)NC(CCc1ccccc1)C(=O)Nc1ccc2ccccc2c1 (stereo not drawn)	inactive	–	Active	–
NCCCCCC(=O)NC(CCc1ccccc1)C(=O)Nc1ccc2ccccc2c1 (stereo not drawn)	inactive	–	Active	–
NCCC[C@H](N)C(=O)NC(CCc1ccccc1)C(=O)Nc1ccc2ccccc2c1 (mixture of isomers)	inactive	10	–	fold change (FC) (Streptomyces coelicolor [3]): 6.5
NCCC[C@@H](N)C(=O)NC(CCc1ccccc1)C(=O)NCc1ccccc1 (stereo partly drawn)	inactive	–	Active	–
NCCC[C@@H](N)C(=O)OC(CCc1ccccc1)C(=O)Nc1ccc2ccccc2c1 (stereo partly drawn)	inactive	–	–	–
CC(C)(C)NC(=O)C(CCc1ccccc1)NC(=O)[C@H](N)CCCN (stereo partly drawn)	inactive	–	inactive	–
NCCC[C@@H](N)C(=O)NC(C(=O)Nc1ccc2ccccc2c1)c1ccc([N+](=O)[O-])cc1 (stereo partly drawn)	inactive	–	Active	–
NCCC[C@@H](N)C(=O)NC(CCc1ccccc1)C(=O)Nc1cnc2ccccc2c1 (mixture of isomers)	inactive	> 40	–	–
